Activity calls are given as the source filed them. No cut-off for these calls is given here.
Tests used:
PANC-1 [1] = assay: Cytotoxicity against human PANC1 cells after 24 hrs by FMCA method; assay type: functional, cell-based; details: PANC-1, 24 h
Summary of the method: (§1)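 Cells (PANC1, DU145, C3H10T1/2) exposed to compounds in 0.05% DMSO; viability measured, n = 3; IC50 values derived from concentration–response.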

[2] = Cytotoxicity against mouse C3H10T1/2 cells after 24 hrs by FMCA method; assay type: functional, cell-based; details: C3H 10T1/2, 24 h; summary of the method: as §1
[3] = Inhibition of human HH/Gli1-mediated transcriptional activity in tetracycline-treated human HaCaT cells treated after 12 hrs of tetracycline addition by luciferase reporter gene assay; assay type: cell-based
Summary of the method: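 HaCaT cells carrying a GLI1-driven luciferase construct, seeded at 2 × 10⁵ cells per well; compounds added 12 h after tetracycline induction; luciferase activity and cell viability read at the same time point.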

DU-145 = assay: Cytotoxicity against human DU145 cells after 24 hrs by FMCA method; assay type: functional, cell-based; details: DU-145, 24 h; summary of the method: as §1
PANC-1 [4] = assay: Inhibition of human HH/Gli1-mediated PTCH mRNA expression in human PANC1 cells at 0.7 to 1.4 uM by RT-PCR analysis; assay type: cell-based
Summary of the method: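 PANC1 cells treated in 0.05% DMSO; Ptch mRNA quantified by RT-PCR with GAPDH as internal control; n = 3.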

PANC-1 [5] = assay: Inhibition of human HH/Gli1-mediated induction of nuclear Gli1 level in human PANC1 cells at 1.6 uM by Western blot analysis; assay type: cell-based
Summary of the method: (§2)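 PANC1 cells treated, then full, cytosolic and nuclear fractions prepared; GLI1, PTCH and BCL2 protein levels assessed by Western blotting.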

PANC-1 [6] = assay: Inhibition of human HH/Gli1-mediated expression of BCL-2 in human PANC1 cells by Western blot analysis; assay type: cell-based; summary of the method: as §2
PANC-1 [7] = assay: Inhibition of human HH/Gli1-mediated PTCH mRNA expression in human PANC1 cells transfected with Smo siRNA at 0.7 to 1.4 uM by RT-PCR analysis; assay type: cell-based
Summary of the method: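 PANC1 cells transfected with Smo siRNA (non-targeting siRNA at same concentration as control), Smo depletion confirmed by Western blot; treated cells then assayed for Ptch mRNA by real-time quantitative RT-PCR.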

PANC-1 [8] = assay: Inhibition of human HH/Gli1-mediated expression of PTCH in human PANC1 cells by Western blot analysis; assay type: cell-based; summary of the method: as §2
[9] = Homo sapiens, HaCaT, 12 h, read-out: IC50

## O=c1c(O[C@@H]2O[C@@H](CO)[C@H](O)[C@H]2O)c(-c2ccc(O)cc2)oc2cc(O)cc(O)c12 [JUGLANIN]
PANC-1 [1]
  IC50: 1800 nM
[2]
  IC50: > 100000 nM
[3]; [9]
  IC50: 2000 nM
DU-145
  IC50: 2400 nM

## C[C@@H]1O[C@@H](Oc2c(-c3ccc(O)c(O)c3)oc3cc(O)cc(O)c3c2=O)[C@H](O)[C@H](O)[C@H]1O [QUERCITRIN]
[3]; hacat
  IC50: Not Active

## COc1ccc(-c2oc3cc(O)cc(O)c3c(=O)c2O[C@@H]2O[C@@H](C)[C@H](O)[C@@H](O)[C@H]2O)cc1
[3]; hacat
  IC50: Not Active

## C[C@@H]1O[C@@H](OC[C@H]2O[C@@H](Oc3c(-c4ccc(O)c(O)c4)oc4cc(O)cc(O)c4c3=O)[C@H](O)[C@@H](O)[C@@H]2O)[C@H](O)[C@H](O)[C@H]1O [RUTIN]
[3]; hacat
  IC50: Not Active

## CO[C@@H]1[C@@H](O)[C@H](C)O[C@@H](Oc2c(-c3ccc(O)c(O)c3)oc3cc(O)cc(O)c3c2=O)[C@@H]1O
PANC-1 [4]
  inhibition: Active
PANC-1 [5]
  inhibition: Active
PANC-1 [6]
  inhibition: Dose-dependent effect
PANC-1 [7]
  inhibition: Active
PANC-1 [1]
  IC50: 700 nM
[2]
  IC50: > 100000 nM
[3]; [9]
  IC50: 500 nM
DU-145
  IC50: 800 nM
PANC-1 [8]
  inhibition: Dose-dependent effect

## C[C@@H]1O[C@@H](Oc2c(-c3ccc(O)cc3)oc3cc(O)cc(O)c3c2=O)[C@H](O)[C@H](O)[C@H]1O [AFZELIN]
[3]; hacat
  IC50: Not Active

## CO[C@@H]1[C@@H](O)[C@H](C)O[C@@H](OC[C@@]2(O)CO[C@@H](Oc3c(-c4ccc(O)c(O)c4)oc4cc(O)cc(O)c4c3=O)[C@@H]2O)[C@@H]1O
PANC-1 [1]
  IC50: 20000 nM
[2]
  IC50: > 100000 nM
[3]; [9]
  IC50: 19100 nM
DU-145
  IC50: 22000 nM

## CC(=O)O[C@H]1[C@H](Oc2c(-c3ccc(O)cc3)oc3cc(O)cc(O)c3c2=O)O[C@@H](C)[C@H](O)[C@H]1O
[3]; hacat
  IC50: Not Active
